Results on one compound are retold here after ChEMBL document CHEMBL2384933, “Vitexin inhibits inflammatory pain in mice by targeting TRPV1, oxidative stress, and cytokines” (J Nat Prod, 2013).

The source made the active and inactive calls.

For series [1], the system named is Mus musculus. In words: Neurotoxicity in Swiss mouse assessed as change in motor response at 10 mg/kg, ip after 3.5 hrs by rotarod test (reference value: 180 seconds). It counts as toxicity, organism-based. Set-up: dose 10 mg/kg, route intraperitoneal. Conditions: in vivo. Summed up: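 Rota-rod with a 2.5 cm bar at 22 rpm. Mice pre-selected 24 h earlier by staying on the bar for two consecutive 180 s periods. Given 10 mg/kg ip (vehicle 2% DMSO in saline) and tested at 1.5, 3.5 and 5.5 h, with a 180 s cutoff. n = 6.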

Series [2] concerns Mus musculus. In words: Antinociceptive activity in Swiss mouse assessed as inhibition of complete Freund's adjuvant-induced paw flinching at 10 mg/kg, ip administered 30 mins prior to complete Freund's adjuvant-challenge measured after 30 mins. It counts as functional, organism-based. Set-up: dose 10 mg/kg. Summed up:
(§1)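 Dosed ip 30 min before intraplantar CFA (10 μL/paw). Flinches and licking time of the injected paw counted over 0–30 min and expressed as totals for 30 min. Six mice per group; representative of two experiments.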

Series [3] deals with Mus musculus. Put plainly: Antinociceptive activity in ip dosed Swiss mouse assessed as inhibition of carrageenan-induced thermal hyperalgesia administered 30 mins prior to carrageenan-challenge measured after 1 to 5 hrs by hot plate test. The class given is functional, organism-based. An outline of the steps: (§2)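 Doses of 1–10 mg/kg given ip 30 min before intraplantar carrageenan (300 μg/paw). Hot plate held at 55 °C; latency to jump or lick paws recorded at 1, 3 and 5 h, with a 30 s cutoff. Two baseline latencies taken at least 10 min apart. Six mice per group.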

For series [4], the system named is Mus musculus. Put plainly: Antiinflammatory activity in Swiss mouse assessed as inhibition of carrageenan-induced IL-1beta production 10 mg/kg, ip administered 30 mins prior to carrageenan-challenge measured after 3 hrs by ELISA. It counts as functional, organism-based. Set-up: dose 10 mg/kg. Particulars: at 10 mg/kg. An outline of the steps:
(§3)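 Compound given ip in saline 30 min before intraplantar carrageenan (300 μg/paw). Paw skin taken 3 h later and homogenized in 500 μL buffer with protease inhibitors. TNF-α, IL-1β, IL-6, IL-33 and IL-10 measured by ELISA, reported as pg/100 mg tissue. Saline-injected paws served as controls. Six mice per group; representative of two experiments.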

Series [5] has as its system Mus musculus. In words: Antinociceptive activity in Swiss mouse assessed as decrease in capsaicin-induced time spent for licking paw at 10 mg/kg, ip administered 30 mins prior to capsaicin-challenge measured after 5 mins. Set-up: dose 10 mg/kg. It counts as functional, organism-based. Summed up:
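Pretreatment ip 30 min before intraplantar capsaicin (1.6 μg/paw), given after an adaptation period. Mice observed individually for 5 min afterwards. Total flinches and time spent licking the injected paw were scored. Six mice per group; representative of two experiments; one-way ANOVA with Tukey's test.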

Series [6] relates to Mus musculus. Put plainly: Antinociceptive activity in Swiss mouse assessed as inhibition of carrageenan-induced thermal hyperalgesia at 1 mg/kg, ip administered 30 mins prior to carrageenan-challenge measured after 1 to 5 hrs by hot plate test. The class given is functional, organism-based. Set-up: dose 1 mg/kg. Summed up: as §2
Series [7] relates to Mus musculus. Put plainly: Antinociceptive activity in Swiss mouse assessed as inhibition of capsaicin-induced mechanical hyperalgesia at 10 mg/kg, ip administered 30 mins prior to capsaicin-challenge measured after 1 to 5 hrs by electronic pressure-meter test. It counts as functional, organism-based. Set-up: dose 10 mg/kg. Summed up:
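Dosed at 10 mg/kg ip 30 min before intraplantar capsaicin (1.6 μg/paw). Mechanical hyperalgesia measured by electronic pressure-meter as Δ withdrawal threshold (g), average of three readings. Thermal hyperalgesia measured as hot-plate latency at 55 °C with a 30 s cutoff. Both read at 1, 3 and 5 h. Six mice per group.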

The test system of series [8] is Mus musculus. In words: Antinociceptive activity in Swiss mouse assessed as decrease in complete Freund's adjuvant-induced time spent for licking paw at 10 mg/kg, ip administered 30 mins prior to complete Freund's adjuvant-challenge measured after 30 mins. It counts as functional, organism-based. Set-up: dose 10 mg/kg. An outline of the steps: as §1
Series [9] relates to Mus musculus. In words: Antioxidant activity in Swiss mouse assessed as prevention of carrageenan-induced decrease in ferric-reducing ability potential at 10 mg/kg, ip administered 30 mins prior to carrageenan-challenge measured after 3 hrs by spectrophotometric analysis. It counts as functional, organism-based. Set-up: dose 10 mg/kg. An outline of the steps:
(§4)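 Given at 10 mg/kg ip 30 min before intraplantar carrageenan; plantar skin taken at 3 h, two mice pooled per sample. Tissue homogenized in 1.15% KCl. FRAP: 37 °C for 30 min, absorbance at 595 nm. ABTS: diluted to A730 0.80 in PBS pH 7.4, read at 730 nm after 6 min. Both expressed as Trolox equivalents/mg tissue (Trolox standard 1.5–30 μmol/L final).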

Series [10] concerns Mus musculus. In words: Antinociceptive activity in Swiss mouse assessed as decrease in formalin-induced time spent for licking paw at 10 mg/kg, ip administered 30 mins prior to formalin-challenge measured after 30 mins. It counts as functional, organism-based. Set-up: dose 10 mg/kg. An outline of the steps:
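Given ip 30 min before intraplantar formalin (25 μL of 1.5% in saline). Paw flinches and licking time recorded from 0 to 30 min in 5-min bins, covering the first (0–5 min) and second (10–30 min) phases. Six mice per group; representative of two experiments.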

Series [11] relates to Mus musculus. In words: Antinociceptive activity in Swiss mouse assessed as inhibition of carrageenan-induced mechanical hyperalgesia at 10 mg/kg, ip administered 30 mins prior to carrageenan-challenge measured after 1 to 5 hrs by electronic pressure-meter test. It counts as functional, organism-based. Also noted: dose 10 mg/kg. Summed up: (§5)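 Doses of 1–10 mg/kg given ip 30 min before intraplantar carrageenan (300 μg/paw). Electronic pressure-meter applied to mice on a wire grid floor; paw withdrawal with flinching was the end point, and each value is the average of three readings. Result reported as Δ withdrawal threshold (g) from baseline at 1, 3 and 5 h. Six mice per group; two-way ANOVA.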

The subject of series [12] is Mus musculus. Put plainly: Antiinflammatory activity in Swiss mouse assessed as inhibition of carrageenan-induced TNFalpha production 10 mg/kg, ip administered 30 mins prior to carrageenan-challenge measured after 3 hrs by ELISA. The class given is functional, organism-based. Also noted: dose 10 mg/kg. Particulars: at 10 mg/kg. Summed up: as §3
Series [13] concerns Mus musculus. In words: Antioxidant activity in Swiss mouse assessed as prevention of carrageenan-induced decrease in 2,2'-Azinobis(3-ethylbenzothiazoline 6-sulfonic acid) scavenging ability at 10 mg/kg, ip administered 30 mins prior to carrageenan-challenge measured after 3 hrs by spectrophotometric analysis. It counts as functional, organism-based. Also noted: dose 10 mg/kg. An outline of the steps:
as §4

The subject of series [14] is Mus musculus. In words: Toxicity in Swiss mouse assessed as change in myeloperoxidase activity in stomach at 10 mg/kg, ip for 7 days by spectrophotometric analysis. It counts as organism-based. Set-up: dose 10 mg/kg, route intraperitoneal. Particulars: in vivo, 168 h. Summed up: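 Mice dosed daily ip at 10 mg/kg for 7 days. Stomach homogenized in 50 mM phosphate buffer pH 6.0 with 0.5% HTAB and centrifuged at 16100g. Supernatant mixed with o-dianisidine (0.167 mg/mL) and 0.015% H2O2; read at 450 nm three times within 1 min. Activity expressed as neutrophils ×10⁴/mg tissue against a neutrophil standard curve.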

Series [15] relates to Mus musculus. Put plainly: Antinociceptive activity in Swiss mouse assessed as inhibition of carrageenan-induced mechanical hyperalgesia at 1 to 3 mg/kg, ip administered 30 mins prior to carrageenan-challenge measured after 5 hrs by electronic pressure-meter test. The class given is functional, organism-based. Summed up:
as §5

The subject of series [16] is Mus musculus. Put plainly: Antioxidant activity in Swiss mouse assessed as prevention of carrageenan-induced decrease in GSH levels at 10 mg/kg, ip administered 30 mins prior to carrageenan-challenge measured after 3 hrs by UV-vis spectrophotometric analysis. It counts as functional, organism-based. Set-up: dose 10 mg/kg. Summed up: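 Given at 10 mg/kg ip 30 min before intraplantar carrageenan (300 μg/paw); plantar skin taken at 3 h, four paws pooled per sample. Tissue homogenized in 0.02 M EDTA with TCA and centrifuged. Supernatant reacted with DTNB in Tris 0.4 M pH 8.9; absorbance read at 412 nm after 5 min. Reported as nmol GSH/mg tissue. Three pools per experiment.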

The subject of series [17] is Mus musculus. In words: Antinociceptive activity in ip dosed Swiss mouse assessed as inhibition of carrageenan-induced mechanical hyperalgesia administered 30 mins prior to carrageenan-challenge measured at 1 to 5 hrs by electronic pressure-meter test. The class given is functional, organism-based. Summed up: as §5
Series [18] relates to Mus musculus. In words: Hepatotoxicity in Swiss mouse assessed as change in plasma ALT level at 10 mg/kg, ip for 7 days. The class given is toxicity, organism-based. Set-up: dose 10 mg/kg, route intraperitoneal. Particulars: in vivo, 168 h. An outline of the steps: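 Mice dosed daily ip at 10 mg/kg for 7 days; vehicle was saline or Tris/HCl pH 8.0. Plasma AST and ALT measured with a diagnostic kit.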

With `O=c1cc(-c2ccc(O)cc2)oc2c([C@@H]3O[C@H](CO)[C@@H](O)[C@H](O)[C@H]3O)c(O)cc(O)c12` [VITEXIN], the Time in series [1] was found to be 180 s. Besides, the inhibition result in [2], in [4], in series [5], in series [7], in series [8] and in [10] was “Active” each time. Also, the inhibition entry in [11], in [12] and in [15] was “Active” each time. Besides, the inhibition result in series [3] and in [17] was “Dose-dependent effect” each time. In addition, in series [6], the inhibition entry is “inactive”. Further, the outcome in series [9], in [13] and in [16] was Active. Besides, the Activity entry in [14] and in series [18] was “Non-toxic” each time.
